The list is not random: actives were taken first. Their share in the collection is about 1.6%.
ARFGAP1 inh: rat ARFGAP1 inhibition; Arfgap1-stimulated ARF1 GTP hydrolysis, GDP FP detection; hit rate 0.26% among 360,000; inhibition, % at 16.5 µM;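 active = inhibition above a per-plate limit, mean inhibition of low control wells plus 3 SD, cut at about 25% in these data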;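 note: 0% = DMSO wells with enzyme and 100% = wells lacking Arfgap1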
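System: truncated rat Arfgap1 GAP domain / Medium: HEPES-based buffer, pH 7.5 / Also added: N-terminally truncated human ARF1-GTP substrate / Incubation: enzyme reaction 120 min at 25 °C after 20 min preincubation / Measured by: FP of antibody-bound GDP Alexa 633 tracer, ex 620/em 688 nm / Replicates: singlicate, each compound tested once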
Neddyl block: inhibitors of human cullin neddylation; P61081+Q13564; TR-FRET cullin neddylation, biochemical; inhibition, % at 25 µM; hit rate 0.58% among 360,000; in the data active = inhibition above about 36%
Target sequence (P61081 whole entry, looked up): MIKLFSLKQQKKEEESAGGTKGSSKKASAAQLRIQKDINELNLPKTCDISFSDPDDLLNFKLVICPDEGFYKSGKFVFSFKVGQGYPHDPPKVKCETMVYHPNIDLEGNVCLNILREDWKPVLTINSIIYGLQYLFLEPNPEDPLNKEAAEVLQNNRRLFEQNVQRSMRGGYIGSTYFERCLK
Target sequence (Q13564 whole entry, looked up): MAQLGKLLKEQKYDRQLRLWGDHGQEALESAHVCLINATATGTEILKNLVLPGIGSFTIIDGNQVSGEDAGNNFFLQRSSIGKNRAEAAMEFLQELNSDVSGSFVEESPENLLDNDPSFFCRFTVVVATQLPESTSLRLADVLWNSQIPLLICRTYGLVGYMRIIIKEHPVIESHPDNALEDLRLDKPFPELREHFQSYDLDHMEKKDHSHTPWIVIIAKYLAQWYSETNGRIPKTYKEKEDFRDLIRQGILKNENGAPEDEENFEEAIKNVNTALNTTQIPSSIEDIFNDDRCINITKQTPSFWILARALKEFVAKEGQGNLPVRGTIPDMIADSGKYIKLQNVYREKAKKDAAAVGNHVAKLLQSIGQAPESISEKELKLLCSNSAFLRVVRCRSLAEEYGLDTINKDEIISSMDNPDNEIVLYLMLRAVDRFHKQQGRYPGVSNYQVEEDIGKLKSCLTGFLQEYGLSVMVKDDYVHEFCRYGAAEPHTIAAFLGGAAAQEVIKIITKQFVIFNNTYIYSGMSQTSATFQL
H9c2 protect: protects H9c2 cardiomyocytes from peroxide injury; H2O2 injury protection, ATPLite, 2 h; protection from H2O2 cell death, % at 20 µM; hit rate 0.63% among 360,000;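 active = compounds giving at least 50% protection of heart cells from peroxide-induced death in the single-dose screen, raw or plate-pattern-corrected value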;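 note: 0% = DMSO wells with peroxide and 100% = DMSO wells without peroxide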
ASAP1 inh: inhibitors of human ASAP1 ArfGAP activity; Q9ULH1; ASAP1-stimulated ARF1 GTP hydrolysis, GDP FP detection; hit rate 0.19% among 360,000; inhibition, % at 16.5 µM; in the data active = inhibition above about 25%;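 note: 0% = vehicle with enzyme and substrate and 100% = no enzyme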
ARFGAP1 confirm: confirmation of rat ARFGAP1 inhibitors | shares compounds with ARFGAP1 inh | ARFGAP1-stimulated ARF1 GTP hydrolysis, GDP tracer FP | inhibition, % at 16.5 µM | hit rate 30% among 890;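 active = average inhibition over triplicates above the hit cutoff set in the earlier primary screen, cut at about 25% in these data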;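 note: 0% = Arfgap1 plus ARF1-GTP with DMSO and 100% = wells lacking Arfgap1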
The depositor's hits bear a star; · = no result shown.

SMILES	ARFGAP1 inh	Neddyl block	H9c2 protect	ASAP1 inh	ARFGAP1 confirm
Cc1[nH][nH]c(=O)c1C(c1c(C)[nH][nH]c1=O)c1cn(C)c2ccccc12	25*	1	-10	1	1
COC(=O)[C@]12C[C@H](CC(=O)N3CCOCC3)C(=O)N(CCC3=CCCCC3)C1=C[C@H](COCc1ccccc1)O[C@@H]2C	-1	·	·	-8	·
COc1ccc(-c2oc3ncnc(NCCCN4CCOCC4)c3c2-c2ccc(OC)cc2)cc1	2	·	-8	-3	·
COC(=O)C1=C(C)N(Cc2ccccc2C(F)(F)F)C(=NCC2CC2)NC1CCc1ccccc1 (stereo not drawn)	2	·	·	14	·
CC1(C)Cc2c(cnn2-c2ccccc2)-c2c1c1ccccc1n2CC(O)CCl (stereo not drawn)	26*	·	-10	7	7
CCNC(=O)C1CCCN(C(=O)c2ccco2)CC1 (stereo not drawn)	0	15	1	-1	·
COc1ccc(C=NNC(=S)Nc2ccc(F)cc2)cc1OC	12	-11	-8	1	·
COc1ccccc1C(=O)NCCC(=O)Nc1ccc(S(=O)(=O)N2CCCC(C)C2)cc1 (stereo not drawn)	28*	-19	-6	-1	3
c1ccc(CCn2cnc3ccccc32)cc1	26*	-8	-9	-7	8
COC(=O)C1=C(C)N(Cc2ccc(C(F)(F)F)cc2)C(=NCc2ccccc2C(F)(F)F)NC1c1ccc(F)cc1 (stereo not drawn)	7	·	·	5	·
CN(C(=O)C(C)(C)C)[C@H]1C[C@H]2c3[nH]c4ccccc4c3CCN2C(=O)[C@H]1CO	96*	·	10	-10	-3
CC(=O)N1CCC(c2nc3ccccc3n2C(C)C(=O)NCc2ccccc2)CC1 (stereo not drawn)	8	3	·	6	·
CCCC1NC(=O)c2cccnc2-n2c1nc1ccc(OC)cc1c2=O (stereo not drawn)	23	-3	-10	3	·
CCCCc1c(-c2ccccc2OC)ncn1Cc1cccc(OC)c1	-2	·	·	-19	·
O=C(N[C@H](C(=O)N1CCC[C@H]1C(=O)NCc1ccccc1)C1CCCCC1)c1ccc(Cl)cc1Cl	13	·	·	2	·
COc1ccccc1CNC(=O)CSc1nc(N)c(C#N)c(-c2cccs2)c1C#N	42*	-41	-9	-11	30*
NC(=O)N/N=C/c1c(O)ccc2oc3c(c12)CCCC3	-6	-11	13	7	·
O=C(CCC(=O)Nc1ccc(Br)cc1)N/N=C/c1cc([N+](=O)[O-])ccc1O	8	-11	54*	5	·
COc1ccc(S(=O)(=O)NCC2CCC(C(=O)N3CCC4(CC3)OCCO4)CC2)cc1 (stereo not drawn)	35*	9	17	0	-7
C[C@@H]1CN([C@H](C)CO)C(=O)c2cc(NS(=O)(=O)c3ccccc3)ccc2O[C@@H](C)CCCCO[C@@H]1CN(C)Cc1ccccc1	7	·	·	-9	·
Cc1[nH]c2ccccc2c1CC(=O)Nc1ccc(Nc2ccccc2)cc1	29*	·	·	9	25*
Cc1nc2ccc(NC(=O)c3ccc(Cl)c(NC(=O)c4cccs4)c3)cc2s1	26*	-17	9	19	14
O=C1CCC(c2ccccc2)(c2ccccc2)CC1	28*	5	-4	9	-4
CCOC(=O)CN1Cc2cccc(C(=O)O)c2C1=O	25*	5	8	0	1
Cc1ccc2nsnc2c1S(=O)(=O)N(Cc1ccco1)Cc1cc2ccc(C)c(C)c2[nH]c1=O	-2	-52	27	3	·
SMILES	ARFGAP1 inh	Neddyl block	H9c2 protect	ASAP1 inh	ARFGAP1 confirm
CCOc1ccc(CCN2C(=S)N([C@@H](Cc3ccc(O)cc3)CN3CCC[C@@H]3CN3C(=S)NC[C@@H]3Cc3ccc(O)cc3)C[C@@H]2Cc2ccc(O)cc2)cc1	26*	-1	·	12	10
Cc1ccc2nc(SCC(=O)N3CCCC3)nc(=O)n2c1	61*	9	7	21	44*
Cn1cc(SCC(=O)NC2CCCC2)c2ccccc21	-2	12	5	4	·
CCOc1ccc(-n2cc(-c3ccccc3)c3c(=S)nc[nH]c32)cc1	-11	-461	52*	-14	·
N#Cc1ccc(S(=O)(=O)N2CCCc3nc(-c4ccc(Br)cc4)ccc32)cc1	-4	·	·	-14	·
O=C(Nc1ccncc1)c1cn(-c2ccccc2)nc1-c1cccs1	26*	-40	-2	12	13
CCCc1cc(=O)oc2cc(OCC(=O)NCCc3c[nH]c4ccccc34)ccc12	26*	11	0	-4	8
Clc1ccc(C=NN2CCCCCC2)cc1Cl	-8	4	-10	-24	·
Cc1c(-c2nc(N)nc(Nc3ccc(F)cc3)n2)oc2ccccc12	33*	28	8	22	2
Cc1ccc2nc(-c3cccc(S(=O)(=O)N(C)C)c3)cn2c1	12	28	-4	-8	·
Cc1ccc(Nc2nc(CSc3nnnn3-c3ccccc3)cs2)cc1	29*	-6	-4	1	9
O=C(NCCc1nc2ccccc2[nH]1)c1ccc(F)cc1	·	5	10	·	·
CCn1c2ccccc2c2nc3ccccc3nc21	·	49*	-1	·	·
Cc1nn(Cc2ccccc2)c(C)c1NC(=O)CSc1nc(-c2ccccc2)nc2c1cnn2-c1ccccc1	-5	16	0	4	·
O=C(Nc1cccc(-c2cc3ccccc3oc2=O)c1)c1ccc(Br)o1	27*	22	18	12	15
CCN(CC)CCNC(=O)CCc1nn(C)c(=O)c2ccccc12	2	3	14	-10	·
COC(=O)[C@]12C[C@H](CC(=O)N3CCN(C(=O)c4ccco4)CC3)C(=O)N(Cc3ccccc3)C1=C[C@H](C(C)(C)C)O[C@@H]2C	8	·	·	-4	·
COc1ccc(/C(C)=N/NC(=O)c2sccc2-n2cccc2)cc1	29*	21	-1	7	11
O=C(Nc1ccc(OC(F)F)c(Cl)c1)Nc1ccc2c(c1)OCO2	-2	4	-8	-3	·
CC(c1ccccc1)N1C(=O)c2cccnc2C1=O (stereo not drawn)	2	-11	-7	2	·
CN(C)c1ccc(C(=O)NCC2CCN(C(=O)C(=O)c3cccs3)CC2)cc1	1	·	·	-3	·
Cc1cccc(NC(=O)c2cccc(S(=O)(=O)NCc3ccccc3)c2)n1	7	1	-5	-6	·
CCC(C)C(=O)Nc1cc(OC)c(OC)cc1C(=O)O (stereo not drawn)	28*	3	7	-4	7
CC1C(=O)N2CCCc3cc(NC(=O)C(=O)NCc4cccnc4)cc1c32 (stereo not drawn)	27*	19	2	-6	-3
Cc1c(=O)n(OCc2ccccn2)c2ccccc2[n+]1[O-]	-8	-6	-1	7	·
O=C(N/N=C/c1ccccn1)c1ccncc1	16	1	19	-1	·
